Consider 24 compounds from ChEMBL document CHEMBL1153333, “Structure-activity relationship studies of curcumin analogues” (Bioorg Med Chem Lett, 2009).

In assay [1] the test system is MDA-MB-231. Description: Antiproliferative activity against human MDA-MB-231 cells after 72 hrs by MTT assay. It counts as functional, cell-based. As to conditions: MDA-MB-231, 72 h. (Tetrazolium dyes change colour on reduction, which living cells bring about.)
Assay [2] is described as follows: Antiproliferative activity against human MCF10A cells after 72 hrs by MTT assay. It counts as cell-based. As to conditions: MCF-10A. The method in brief:
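Spontaneously immortalized, non-malignant human mammary epithelial MCF-10A cells were exposed to compounds for 72 h. Viability was read by MTT assay, and IC50 was taken from that read-out.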

The subject of assay [3] is MCF7. In words: Antiproliferative activity against human MCF7 cells after 72 hrs by MTT assay. Type of assay: functional, cell-based. Particulars: MCF7, 72 h.
Assay [4] has as its system LNCaP. In words: Antiproliferative activity against human LNCAP cells after 72 hrs by MTT assay. It counts as functional, cell-based.
The test system of a further assay is PC-3. Description: Antiproliferative activity against human PC3 cells after 72 hrs by MTT assay. It counts as functional, cell-based. Particulars: PC-3, 72 h.
For assay [5], the system named is MDA-MB-231. In words: Ratio of IC50 for human MCF10A cells to IC50 for human MDA-MB-231 cells. The method in brief: (§1)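 Selectivity ratio is the IC50 on non-malignant MCF-10A cells divided by the IC50 on the cancer cell line.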
For assay [6], the system named is MCF7. Description: Ratio of IC50 for human MCF10A cells to IC50 for human MCF7 cells. Summed up:
as §1

Assay [7] relates to LNCaP. Description: Ratio of IC50 for human MCF10A cells to IC50 for human LNCAP cells. Summed up:
as §1

Another assay relates to MCF-10A. Description: Ratio of IC50 for human MCF10A cells to IC50 for human PC3 cells. The method in brief: as §1

As for `COc1ccc(/C=C/C(=O)/C=C(O)/C=C/c2ccc(OC)c(OC)c2)cc1OC` [DIMETHYLCURCUMIN], the IC50 in the assay on MDA-MB-231 [1] worked out at 4.9 µM; in [2], 31.5 µM; in the assay with MCF7 [3], 5.4 µM; with LNCaP [4], 3.9 µM; with PC-3, 5.9 µM.

As to `COc1ccc(/C=C/C(=O)/C=C/c2ccc(OC)c(OC)c2)cc1OC`, the IC50 in the assay with MDA-MB-231 [1] amounted to 1.6 µM; in the assay on MCF7 [3] it was 2.5 µM; in the assay with LNCaP [4], 2.2 µM; in the assay with PC-3 it was 2.9 µM.

As for `COc1cc(/C=C/C(=O)CC(=O)/C=C/c2ccc(O)c(OC)c2)ccc1O` [CURCUMIN], the IC50 with MDA-MB-231 [1] stood at 25.6 µM; in [2], 30.1 µM; with MCF7 [3], 21.5 µM; with LNCaP [4] it was 19.6 µM; in the assay with PC-3, 19.8 µM.

Take `COc1ccc(/C=C/C(=O)/C=C/c2ccc(OC)c(O)c2)cc1O`: the IC50 in the assay on MDA-MB-231 [1] came out at 3.1 µM; with MCF7 [3], 2.9 µM; in the assay with LNCaP [4], 2.6 µM; with PC-3, 5.9 µM.

For `COc1cc(OC)c(OC)cc1/C=C/C(=O)/C=C/c1cc(OC)c(OC)cc1OC`, the “Ratio IC50” value with MDA-MB-231 [5], with MCF7 [6], with LNCaP [7] and with MCF-10A was “>=5” in each case. The IC50 with MDA-MB-231 [1] was 2.4 µM; in [2], > 50 µM; in the assay with MCF7 [3], 2.4 µM; in the assay on LNCaP [4] it was 1.7 µM; with PC-3, 4.6 µM.

For the compound `COc1ccc(/C=C/C(=O)/C=C(O)/C=C/c2ccc(OC)c(OS(N)(=O)=O)c2)cc1OS(N)(=O)=O`, the IC50 in the assay on MDA-MB-231 [1] is 6.5 µM; in the assay on MCF7 [3] it was 5.5 µM; in the assay with LNCaP [4], 7.7 µM; in the assay on PC-3, 7.4 µM.

With `COc1cc(/C=C/C(=O)/C=C(O)/C=C/c2cc(OC)c(OS(N)(=O)=O)c(OC)c2)cc(OC)c1OS(N)(=O)=O`, the IC50 was determined as 5.5 µM in the assay with MDA-MB-231 [1], 4.7 µM in the assay with MCF7 [3], 10.4 µM with LNCaP [4] and 13.1 µM in the assay with PC-3.

On to `COc1cc(OC)c(/C=C/C(=O)/C=C/c2c(OC)cc(OC)cc2OC)c(OC)c1`, for which the “Ratio IC50” value in the assay with MDA-MB-231 [5], in the assay on MCF7 [6], in the assay with LNCaP [7] and in the assay with MCF-10A was 25 each time. Also, the IC50 with MDA-MB-231 [1] was 0.6 µM; in [2], > 50 µM; in the assay on MCF7 [3], 0.4 µM; in the assay with LNCaP [4], 0.5 µM; in the assay with PC-3, 2.1 µM.

Take `COc1cccc(/C=C/C(=O)/C=C(O)/C=C/c2cccc(OC)c2)c1`: the IC50 in the assay with MDA-MB-231 [1] stood at 31.9 µM; in the assay with MCF7 [3], 25.9 µM; in the assay on LNCaP [4], 34.7 µM; in the assay on PC-3 it was 40 µM.

Regarding `COc1cc(/C=C/C(=O)/C=C/c2cc(OC)c(OS(N)(=O)=O)c(OC)c2)cc(OC)c1OS(N)(=O)=O`, the IC50 with MDA-MB-231 [1] stood at 0.6 µM; with MCF7 [3], 1.5 µM; in the assay with LNCaP [4] it was 1.9 µM; in the assay with PC-3, 2.4 µM.

For `COc1cc(/C=C/C(O)=C/C(=O)/C=C/c2ccc(OC)c(OC)c2)ccc1O` [METHYLCURCUMIN], the IC50 in the assay on MDA-MB-231 [1] came to 7.2 µM; with MCF7 [3], 15.4 µM; in the assay with LNCaP [4], 6.8 µM; in the assay on PC-3, 20.9 µM.

`COc1cc(/C=C/C(=O)/C=C(O)/C=C/c2ccc(OS(N)(=O)=O)c(OC)c2)ccc1OS(N)(=O)=O`: the IC50 with MDA-MB-231 [1] was determined as 3.1 µM; in the assay on MCF7 [3], 5.5 µM; with LNCaP [4], 5.9 µM; with PC-3, 7.5 µM.

Consider `COc1cc(/C=C/C(=O)/C=C/c2cc(OC)c(O)c(OC)c2)cc(OC)c1O`, for which the half-maximal inhibitory concentration (IC50) in the assay on MDA-MB-231 [1] was determined as 2.7 µM; with MCF7 [3], 1.7 µM; in the assay with LNCaP [4] it was 2.5 µM; in the assay with PC-3, 3.6 µM.

With `COc1cc(/C=C/c2cc(/C=C/c3ccc(O)c(OC)c3)[nH]n2)ccc1O` [CURCUMIN PYRAZOLE], the “Ratio IC50” value in the assay with MDA-MB-231 [5], with MCF7 [6], in the assay on LNCaP [7] and in the assay on MCF-10A was “>=5” throughout. Also, the IC50 in the assay with MDA-MB-231 [1] was 6.6 µM; in assay [2], > 50 µM; in the assay with MCF7 [3] it was 5.9 µM; in the assay on LNCaP [4], 3.4 µM; with PC-3, 5.6 µM.

Consider `O=C(/C=C/c1ccc(O)cc1)CC(=O)/C=C/c1ccc(O)cc1` [BISDEMETHOXYCURCUMIN], for which the IC50 came to 21.9 µM in the assay with MDA-MB-231 [1], 24.3 µM in the assay with MCF7 [3], 19.7 µM with LNCaP [4] and 27.3 µM with PC-3.

Turning to `NS(=O)(=O)Oc1ccc(/C=C/C(=O)/C=C/c2ccc(OS(N)(=O)=O)cc2)cc1`, the IC50 in the assay with MDA-MB-231 [1] was found to be 4.2 µM; in the assay on MCF7 [3] it was 3.5 µM; in the assay on LNCaP [4], 5.1 µM; with PC-3, 5.1 µM.

Turning to `COc1cc(/C=C/C(=O)/C=C/c2ccc(OS(N)(=O)=O)c(OC)c2)ccc1OS(N)(=O)=O`, the IC50 was 1.7 µM in the assay with MDA-MB-231 [1], 6.6 µM with MCF7 [3], 2.4 µM with LNCaP [4] and 6.1 µM with PC-3.

Regarding `O=C(/C=C/c1ccc(O)cc1)/C=C/c1ccc(O)cc1`, the IC50 worked out at 3.9 µM with MDA-MB-231 [1], 6.9 µM in the assay on MCF7 [3], 5.8 µM with LNCaP [4] and 9.5 µM with PC-3.

On to `COc1cc(/C=C/C(=O)/C=C/c2cc(OC)cc(OC)c2)cc(OC)c1`, for which the “Ratio IC50” value in the assay on MDA-MB-231 [5], in the assay with MCF7 [6], with LNCaP [7] and with MCF-10A was “>=5” in each case. Also, the 50% inhibitory concentration (IC50) in the assay on MDA-MB-231 [1] was 1.5 µM; in assay [2], > 50 µM; in the assay with MCF7 [3] it was 2.7 µM; with LNCaP [4], 2.1 µM; with PC-3, 2.5 µM.

Take `CC(=O)Oc1ccc(/C=C/C(=O)/C=C(O)/C=C/c2ccc(OC(C)=O)c(OC(C)=O)c2)cc1OC(C)=O`: the IC50 in the assay on MDA-MB-231 [1] stood at 12.3 µM; with MCF7 [3], 17.8 µM; with LNCaP [4] it was 20.2 µM; in the assay with PC-3, 12.9 µM.

Regarding `COc1cc(/C=C/C(O)=C/C(=O)/C=C/c2ccc(OS(N)(=O)=O)c(OC)c2)ccc1O`, the 50% inhibitory concentration (IC50) with MDA-MB-231 [1] came to 14.3 µM; in the assay with MCF7 [3], 15.1 µM; in the assay on LNCaP [4], 20 µM; with PC-3 it was 19.3 µM.

Consider `COc1cc(/C=C/c2cc(/C=C/c3ccc(O)c(OC)c3)n(C)n2)ccc1O`, for which the IC50 with MDA-MB-231 [1] turned out to be 20.4 µM; in the assay on MCF7 [3], 15.8 µM; in the assay on LNCaP [4], 12.1 µM; with PC-3 it was 16.2 µM.

As for `COc1cc(/C=C/C(=O)/C=C/c2ccc(O)c(OC)c2)ccc1O`, the IC50 is 2.8 µM in the assay on MDA-MB-231 [1], 2.4 µM with MCF7 [3], 2.7 µM with LNCaP [4] and 3.9 µM in the assay with PC-3.

With `COc1ccc(/C=C/C(=O)/C=C(O)/C=C/c2ccc(OC)c(O)c2)cc1O`, the IC50 in the assay on MDA-MB-231 [1], with MCF7 [3], in the assay on LNCaP [4] and with PC-3 was > 40 µM throughout.

A word on the IC50: it is the concentration needed to halve the response being measured.
